Measured values reported in ChEMBL document CHEMBL1132256, “Structure-activity relationships for substituted bis(acridine-4-carboxamides): a new class of anticancer agents” (J Med Chem, 1999).

Key:
[1] = test system: Lewis lung carcinoma cell line; assay: Inhibitory activity of tested against Murine Lewis lung carcinoma; assay type: functional, cell-based; details: Mus musculus
Procedure, shortened: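 Lewis lung carcinoma (LLTC) cells at 10^3 cells/well, 4-day continuous drug exposure, growth read by sulforhodamine assay. IC50 (nM) = concentration giving 50% of control cell number. Duplicate independent assays, CV ca. 25%.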

[2] = test system: Jurkat; assay: Ratio of inhibitory activity against amsacrine resistant jurkat cells to inhibitory activity against wild type human jurkat cells; assay type: functional
Procedure, shortened: (§1)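 Wild-type Jurkat (JLC) and its amsacrine-resistant (JLA) or doxorubicin-resistant (JLD) sublines each seeded at 3.75 × 10^3 cells/well, 4 days with drug, sulforhodamine read-out. IC50 (nM) for 50% of control cell number; ratio = resistant-line IC50 divided by JLC IC50. Duplicate assays, CV ca. 25%.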

[3] = test system: NCI/ADR-RES; assay: inhibitory activity against multi drug resistant NCI/ADR cell line.; assay type: functional; details: Homo sapiens
Procedure, shortened: (§2)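 Tested in the NCI human cell line panel. GI50 = drug concentration (nM) giving growth inhibition to 50% of controls; values below 10 nM were taken as 10 nM in calculations.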

[4] = test system: MCF7; assay: inhibitory activity against multi drug resistant MCF cell line.; assay type: functional; details: Homo sapiens, in the assay text read “MCF7 cell line” for “multi drug resistant MCF cell line”; procedure, shortened: as §2
[5] = test system: Jurkat; assay: Concentration required to inhibit 50% growth of human Jurkat cells; assay type: functional, cell-based
Procedure, shortened: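 Jurkat leukemia (JLC) cells seeded at 3.75 × 10^3 cells/well and exposed to drug for 4 days; growth measured by sulforhodamine assay. IC50 = drug concentration (nM) reducing cell number to 50% of control cultures. Independent assays in duplicate, coefficients of variation ca. 25%.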

[6] = test system: Jurkat; assay: Ratio of inhibitory activity against doxorubicin resistant jurkat cells to inhibitory activity against wild type human jurkat cells; assay type: functional; procedure, shortened: as §1
[7] = test system: HCT-116; assay: inhibitory activity against colon HCT116 cell line.; assay type: functional; details: Homo sapiens; procedure, shortened: as §2
[8] = test system: CAKI-1; assay: inhibitory activity against renal tumor […] cell line.; assay type: functional; details: Homo sapiens; procedure, shortened: as §2
[9] = test system: SK-OV-3; assay: inhibitory activity against ovarian carcinoma SKOV3 cell line.; assay type: functional; details: Homo sapiens; procedure, shortened: as §2
[10] = test system: HT-29; assay: inhibitory activity against colon HT-29 cell line.; assay type: functional; details: Homo sapiens; procedure, shortened: as §2
[11] = test system: P388; assay: Inhibitory activity against Murine […]; assay type: functional, cell-based; details: Mus musculus
Procedure, shortened: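 Murine P388 leukemia cells seeded at 4.5 × 10^3 cells/well, cultured 3 days with drug; growth measured by [3H]TdR uptake. IC50 = drug concentration (nM) reducing cell number to 50% of controls. Independent assays in duplicate, CV ca. 25%.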

IC50 [1] [nM]	GI50 [4] [nM]	IC50 [5] [nM]	GI50 [7] [nM]	GI50 [9] [nM]	GI50 [10] [nM]	IC50 [11] [nM]	SMILES	Ratio [2]	GI50 [3] [nM]	Ratio [6]	GI50 [8] [nM]
6	13	24	< 10	166	< 10	15	CN(CCCNC(=O)c1cccc2cc3cccc(Br)c3nc12)CCCNC(=O)c1cccc2cc3cccc(Br)c3nc12	0.4	110	0.9	< 10
1080	1020	2540	5060	12000	1620	1230	CN(CCCNC(=O)c1cccc2cc3cccc(-c4ccccc4)c3nc12)CCCNC(=O)c1cccc2cc3cccc(-c4ccccc4)c3nc12	0.5	1790	0.8	12000
2400	3030	1300	446	13000	1430	3500	Cc1ccc2cc3ccccc3nc2c1C(=O)NCCCN(C)CCCNC(=O)c1c(C)ccc2cc3ccccc3nc12	0.9	16000	1	6360
2980	488	900	171	8380	727	> 200000	CN(CCCNC(=O)c1c(Cl)ccc2cc3ccccc3nc12)CCCNC(=O)c1c(Cl)ccc2cc3ccccc3nc12	0.9	37000	1.2	4580
123	614	238	216	1070	120	750	CN(CCCNC(=O)c1cccc2cc3c(Cl)cccc3nc12)CCCNC(=O)c1cccc2cc3c(Cl)cccc3nc12	0.8	624	1.2	450
14	54	41	< 10	1170	< 10	170	Cc1ccc(C(=O)NCCCN(C)CCCNC(=O)c2ccc(C)c3cc4ccccc4nc23)c2nc3ccccc3cc12	0.6	77	1	42
27	265	113	221	10000	1390	170	CCc1cccc2cc3cccc(C(=O)NCCCN(C)CCCNC(=O)c4cccc5cc6cccc(CC)c6nc45)c3nc12	0.7	1340	0.9	104
73	190	275	12	1180	34	270	Cc1ccc2nc3c(C(=O)NCCCN(C)CCCNC(=O)c4cccc5cc6cc(C)ccc6nc45)cccc3cc2c1	0.9	480	1.1	268
39	79	115	32	1260	33	240	CN(CCCNC(=O)c1cccc2cc3cccc(C(F)(F)F)c3nc12)CCCNC(=O)c1cccc2cc3cccc(C(F)(F)F)c3nc12	0.85	1290	1.1	600
8	167	33	14	12000	31	46	CN(CCCNC(=O)c1cccc2cc3cccc(Cl)c3nc12)CCCNC(=O)c1cccc2cc3cccc(Cl)c3nc12	0.55	1200	1	95.9
3.2	< 10	11	< 10	320	< 10	24	Cc1ccc(C)c2nc3c(C(=O)NCCCN(C)CCCNC(=O)c4cccc5cc6c(C)ccc(C)c6nc45)cccc3cc12	0.4	172	0.7	< 10
16	174	71	13	594	60	180	Cc1cccc2nc3c(C(=O)NCCCN(C)CCCNC(=O)c4cccc5cc6c(C)cccc6nc45)cccc3cc12	0.7	1040	1	58
13	13	51	< 10	11000	< 10	66	CN(CCCNC(=O)c1cccc2cc3ccc(Cl)cc3nc12)CCCNC(=O)c1cccc2cc3ccc(Cl)cc3nc12	0.5	274	0.9	< 10
35	< 10	49	< 10	845	< 10	16	CN(CCCNC(=O)c1cccc2cc3cccc(F)c3nc12)CCCNC(=O)c1cccc2cc3cccc(F)c3nc12	0.6	93	0.9	34
30	24	110	< 10	8570	< 10	130	CN(CCCNC(=O)c1cccc2cc3ccccc3nc12)CCCNC(=O)c1cccc2cc3ccccc3nc12	0.7	408	0.8	14
